# Key:
# [1] = molecular target: T1, CDK9/cyclin T1 (Homo sapiens) (UniProt O60563+P50750); assay: Inhibition of human CDK9/cyclin T assessed as residual activity at 10 uM in presence of ATP by ADP-glo luminescent assay relative to control; type: protein-complex assay
# Method in brief: (§1)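 Human kinases assayed by ADP-Glo luminescence with 10 μM ATP, compound at 10 or 1 μM. Activity is expressed as % of maximal activity relative to a DMSO control, mean n = 2.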
# [2] = organism: Sus scrofa; assay: Inhibition of porcine GSK3alpha/beta assessed as residual activity at 10 uM in presence of ATP by ADP-glo luminescent assay relative to control
# Method in brief: (§2)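 Porcine brain GSK3α/β, native and affinity-purified. Assayed by ADP-Glo luminescence with 10 μM ATP and 0.010 μg/μl GS-1 peptide substrate. Buffer A: 10 mM MgCl2, 1 mM EGTA, 1 mM DTT, 25 mM Tris-HCl pH 7.5, 50 μg/ml heparin. Compound tested at 10 or 1 μM. Result is % of maximal activity versus DMSO control, mean of n = 2.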
# [3] = tested on: Plasmodium falciparum; assay: Inhibition of Plasmodium falciparum GSK3 assessed as residual activity at 1 uM in presence of ATP by ADP-glo luminescent assay relative to control
# Method in brief: (§3)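 Recombinant P. falciparum GSK3, bacterially expressed, in buffer A (10 mM MgCl2, 1 mM EGTA, 1 mM DTT, 25 mM Tris-HCl pH 7.5, 50 μg/ml heparin). Substrate 0.010 μg/μl GS-1 peptide, 10 μM ATP, ADP-Glo luminescence. Compound at 10 or 1 μM; % residual activity vs DMSO control, mean n = 2.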
# [4] = tested on: K562; assay: Antiproliferative activity against human K562 cells assessed as reduction in cell viability incubated for 72 hrs by CellTiter-Blue resazurin fluorescence assay; details: K562, 72 h
# [5] = molecular target: T2, Glycogen synthase kinase-3 beta (Homo sapiens, UniProt P49841); assay: Inhibition of human GSK3beta in presence of ATP by ADP-glo luminescent assay
# Method in brief: (§4)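 Human kinases tested over roughly 0.0003–10 μM by ADP-Glo luminescence with 10 μM ATP, in duplicate. IC50 is taken from dose-response curves.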
# Target sequence in this assay (P49841 whole entry): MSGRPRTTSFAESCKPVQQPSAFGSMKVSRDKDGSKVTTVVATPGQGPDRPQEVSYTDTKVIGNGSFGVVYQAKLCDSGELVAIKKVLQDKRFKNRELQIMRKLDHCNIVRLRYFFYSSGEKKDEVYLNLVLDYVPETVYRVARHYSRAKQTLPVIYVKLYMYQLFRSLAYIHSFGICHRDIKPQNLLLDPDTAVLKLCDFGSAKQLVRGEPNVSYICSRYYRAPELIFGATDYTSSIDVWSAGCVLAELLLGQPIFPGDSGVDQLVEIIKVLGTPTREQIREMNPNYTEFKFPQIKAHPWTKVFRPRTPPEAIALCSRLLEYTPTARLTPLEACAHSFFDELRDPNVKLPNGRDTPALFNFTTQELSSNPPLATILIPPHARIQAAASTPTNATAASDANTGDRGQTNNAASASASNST
# [6] = molecular target: T3, Cyclin-dependent kinase 5/CDK5 activator 1 (Homo sapiens) (UniProt Q00535+Q15078); assay: Inhibition of human CDK5/p25 assessed as residual activity at 10 uM in presence of ATP by ADP-glo luminescent assay relative to control; type: protein-complex assay; method in brief: as §1
# T3 sequence (Q00535 whole entry): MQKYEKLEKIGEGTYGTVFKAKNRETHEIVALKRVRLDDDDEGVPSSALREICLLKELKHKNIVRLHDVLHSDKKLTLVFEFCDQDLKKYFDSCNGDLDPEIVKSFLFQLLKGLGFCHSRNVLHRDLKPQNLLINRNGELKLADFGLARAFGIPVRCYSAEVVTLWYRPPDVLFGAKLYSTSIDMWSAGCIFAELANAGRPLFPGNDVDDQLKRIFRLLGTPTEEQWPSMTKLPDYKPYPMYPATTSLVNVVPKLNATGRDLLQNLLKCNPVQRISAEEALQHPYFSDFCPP
# T3 sequence (Q15078 99-307 partner limits assumed): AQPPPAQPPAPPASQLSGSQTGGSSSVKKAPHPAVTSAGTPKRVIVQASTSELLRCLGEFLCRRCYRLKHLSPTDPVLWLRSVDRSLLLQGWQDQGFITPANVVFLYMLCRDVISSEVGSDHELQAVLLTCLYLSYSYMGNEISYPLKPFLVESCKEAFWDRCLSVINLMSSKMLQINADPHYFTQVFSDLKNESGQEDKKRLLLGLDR
# [7] = molecular target: T1, CDK9/cyclin T1 (Homo sapiens); assay: Inhibition of human CDK9/cyclin T assessed as residual activity at 1 uM in presence of ATP by ADP-glo luminescent assay relative to control; type: protein-complex assay; method in brief: as §1
# [8] = tested on: Leishmania major; assay: Inhibition of Leishmania major CK1 assessed as residual activity at 1 uM in presence of ATP by ADP-glo luminescent assay relative to control
# [9] = molecular target: T2, Glycogen synthase kinase-3 beta; assay: Inhibition of human GSK3beta assessed as residual activity at 1 uM in presence of ATP by ADP-glo luminescent assay relative to control; method in brief: as §1
# Target sequence in this assay (P49841 whole entry, looked up): as the sequence (P49841 whole entry) above
# [10] = molecular target: Cyclin-dependent kinase 5/CDK5 activator 1 (Homo sapiens, UniProt Q00535); assay: Inhibition of human CDK5/p25 in presence of ATP by ADP-glo luminescent assay; type: protein-complex assay; method in brief: as §4
# Chain of Cyclin-dependent kinase 5/CDK5 activator 1 (Q00535 whole entry): as the sequence (Q00535 whole entry) above
# Chain of Cyclin-dependent kinase 5/CDK5 activator 1 (Q15078 whole entry, further chain): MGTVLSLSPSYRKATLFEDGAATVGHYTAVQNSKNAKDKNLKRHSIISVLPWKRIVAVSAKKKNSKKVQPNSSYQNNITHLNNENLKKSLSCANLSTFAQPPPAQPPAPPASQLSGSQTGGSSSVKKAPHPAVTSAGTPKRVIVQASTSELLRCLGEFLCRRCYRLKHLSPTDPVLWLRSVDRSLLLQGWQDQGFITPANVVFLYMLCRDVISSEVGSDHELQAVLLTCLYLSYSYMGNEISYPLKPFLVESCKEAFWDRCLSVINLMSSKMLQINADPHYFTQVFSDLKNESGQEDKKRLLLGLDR
# [11] = molecular target: T2, Glycogen synthase kinase-3 beta; assay: Inhibition of human GSK3beta assessed as residual activity at 10 uM in presence of ATP by ADP-glo luminescent assay relative to control; method in brief: as §1
# Target sequence in this assay (P49841 whole entry, looked up): as the sequence (P49841 whole entry) above
# [12] = organism: Sus scrofa; assay: Inhibition of porcine CK1delta/epsilon assessed as residual activity at 10 uM in presence of ATP by ADP-glo luminescent assay relative to control
# [13] = tested on: MIA PaCa-2; assay: Antiproliferative activity against human MIA PaCa-2 cells assessed as reduction in cell viability incubated for 72 hrs by CellTiter-Blue fluorescence assay; details: MIA PaCa-2, 72 h
# [14] = tested on: SK-BR-3; assay: Antiproliferative activity against human SK-BR-3 cells assessed as reduction in cell viability incubated for 72 hrs by CellTiter-Blue fluorescence assay; details: SK-BR-3, 72 h
# [15] = tested on: SK-OV-3; assay: Antiproliferative activity against human SKOV3 cells assessed as reduction in cell viability incubated for 72 hrs by CellTiter-Blue fluorescence assay; details: SK-OV-3, 72 h
# [16] = tested on: NCI-N87; assay: Antiproliferative activity against human NCI-N87 cells assessed as reduction in cell viability incubated for 72 hrs by CellTiter-Blue fluorescence assay; details: NCI-N87, 72 h
# [17] = molecular target: T4, CDK2/Cyclin A2 (Homo sapiens) (UniProt P24941+P20248); assay: Inhibition of human CDK2/cyclin A assessed as residual activity at 1 uM in presence of ATP by ADP-glo luminescent assay relative to control; type: protein-complex assay; method in brief: as §1
# [18] = tested on: HCT-116; assay: Antiproliferative activity against human HCT-116 cells assessed as reduction in cell viability incubated for 72 hrs by CellTiter-Blue fluorescence assay; details: HCT-116, 72 h
# [19] = molecular target: CDK9/cyclin T1 (Homo sapiens, UniProt P50750); assay: Inhibition of human CDK9/cyclin T in presence of ATP by ADP-glo luminescent assay; type: protein-complex assay; method in brief: as §4
# Chain of CDK9/cyclin T1 (O60563 whole entry): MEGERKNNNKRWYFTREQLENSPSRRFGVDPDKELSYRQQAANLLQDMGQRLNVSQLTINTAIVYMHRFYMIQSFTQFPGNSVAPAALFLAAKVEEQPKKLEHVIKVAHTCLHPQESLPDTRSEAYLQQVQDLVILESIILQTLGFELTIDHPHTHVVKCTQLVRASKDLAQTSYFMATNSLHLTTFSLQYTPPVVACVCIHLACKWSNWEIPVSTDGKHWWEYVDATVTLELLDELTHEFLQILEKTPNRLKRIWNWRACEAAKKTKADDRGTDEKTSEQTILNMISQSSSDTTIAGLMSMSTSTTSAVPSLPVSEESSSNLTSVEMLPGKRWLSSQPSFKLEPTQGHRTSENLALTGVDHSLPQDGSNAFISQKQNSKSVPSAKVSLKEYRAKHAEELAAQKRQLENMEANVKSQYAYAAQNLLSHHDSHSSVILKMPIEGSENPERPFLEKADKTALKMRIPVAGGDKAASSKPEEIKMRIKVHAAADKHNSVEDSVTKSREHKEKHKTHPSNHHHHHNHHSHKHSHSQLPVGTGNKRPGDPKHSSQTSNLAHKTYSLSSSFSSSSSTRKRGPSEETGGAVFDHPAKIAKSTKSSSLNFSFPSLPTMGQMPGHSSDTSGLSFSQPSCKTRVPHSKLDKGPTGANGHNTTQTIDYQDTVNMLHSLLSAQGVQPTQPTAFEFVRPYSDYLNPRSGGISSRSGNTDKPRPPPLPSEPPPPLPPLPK
# Chain of CDK9/cyclin T1 (P50750 whole entry): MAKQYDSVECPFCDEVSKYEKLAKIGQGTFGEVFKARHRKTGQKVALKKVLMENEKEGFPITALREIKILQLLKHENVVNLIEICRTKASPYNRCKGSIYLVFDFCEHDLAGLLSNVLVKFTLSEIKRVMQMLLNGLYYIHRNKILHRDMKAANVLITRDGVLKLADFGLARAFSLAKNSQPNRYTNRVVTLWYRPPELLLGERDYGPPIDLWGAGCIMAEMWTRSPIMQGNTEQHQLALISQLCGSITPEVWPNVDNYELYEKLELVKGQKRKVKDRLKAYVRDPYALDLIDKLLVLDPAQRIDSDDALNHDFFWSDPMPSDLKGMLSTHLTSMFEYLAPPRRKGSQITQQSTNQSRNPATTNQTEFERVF
# [20] = tested on: PC-3; assay: Antiproliferative activity against human PC-3 cells assessed as reduction in cell viability incubated for 72 hrs by CellTiter-Blue fluorescence assay; details: PC-3, 72 h
# [21] = tested on: Plasmodium falciparum; assay: Inhibition of Plasmodium falciparum GSK3 assessed as residual activity at 10 uM in presence of ATP by ADP-glo luminescent assay relative to control; method in brief: as §3
# [22] = molecular target: T4, CDK2/Cyclin A2 (Homo sapiens); assay: Inhibition of human CDK2/cyclin A assessed as residual activity at 10 uM in presence of ATP by ADP-glo luminescent assay relative to control; type: protein-complex assay; method in brief: as §1
# [23] = tested on: Leishmania major; assay: Inhibition of Leishmania major CK1 assessed as residual activity at 10 uM in presence of ATP by ADP-glo luminescent assay relative to control
# [24] = organism: Sus scrofa; assay: Inhibition of porcine CK1delta/epsilon assessed as residual activity at 1 uM in presence of ATP by ADP-glo luminescent assay relative to control
# [25] = molecular target: CDK2/Cyclin A2 (Homo sapiens, UniProt P24941); assay: Inhibition of human CDK2/cyclin A in presence of ATP by ADP-glo luminescent assay; type: protein-complex assay; method in brief: as §4
# [26] = organism: Sus scrofa; assay: Inhibition of porcine GSK3alpha/beta assessed as residual activity at 1 uM in presence of ATP by ADP-glo luminescent assay relative to control; method in brief: as §2
# [27] = molecular target: T3, Cyclin-dependent kinase 5/CDK5 activator 1 (Homo sapiens); assay: Inhibition of human CDK5/p25 assessed as residual activity at 1 uM in presence of ATP by ADP-glo luminescent assay relative to control; type: protein-complex assay; method in brief: as §1
Compound,Activity [1] [%],Activity [2] [%],Activity [3] [%],IC50 [4] [nM],IC50 [5] [nM],Activity [6] [%],Activity [7] [%],Activity [8] [%],Activity [9] [%],IC50 [10] [nM],Activity [11] [%],Activity [12] [%],IC50 [13] [nM],IC50 [14] [nM],IC50 [15] [nM],IC50 [16] [nM],Activity [17] [%],IC50 [18] [nM],IC50 [19] [nM],IC50 [20] [nM],other results
CN1CC=C(c2c(O)cc(O)c3c(=O)cc(-c4ccc(Sc5nc6ccccc6[nH]5)cc4Cl)oc23)CC1,3,4,> 100,36,216,14,2,81,14,550,4,48,361,66.6,333,12,46,170,15,326,Activity [21]: 64%; Activity [22]: 22%; Activity [23]: 35%; Activity [24]: 86%; IC50 [25]: 1560 nM; Activity [26]: 43%; Activity [27]: 42%
CN1CC=C(c2c(O)cc(O)c3c(=O)cc(-c4ccc(Sc5nc6ccccc6n5C)cc4)oc23)CC1,-4,8,80,345,160,26,-2,68,31,284,-3,41,361,249,344,391,51,219,14,276,Activity [21]: 79%; Activity [22]: 25%; Activity [23]: 57%; Activity [24]: 83%; IC50 [25]: 349 nM; Activity [26]: 41%; Activity [27]: 41%

# Reference: ChEMBL document CHEMBL4765319, “Identification of a new series of flavopiridol-like structures as kinase inhibitors with high cytotoxic potency” (Eur J Med Chem, 2020)
